SMILES strings stand for the structures.

Assay [1] deals with Rattus norvegicus. The assay can be described thus: In vivo inhibitory activity against fluid in reverse passive Arthus reaction (RPAR) assay at dose 25 mg/kg in the pleural cavity of rats. The assay is classed as functional. Summed up:
(§1)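 Male rats, five per group, dosed orally 1 h before iv BSA antigen (5 mg). Rabbit anti-BSA IgG (0.5 mg) given intrapleurally 30 min later. At 4 h, pleural exudate volume was measured and neutrophils counted (Coulter) after saline-EDTA lavage. Reported as % reduction in cells and fluid relative to control.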

Assay [2] has as its system Rattus norvegicus. The assay can be described thus: In vivo antiinflammatory activity against edema formation in the noninjected(secondary) paw of the rat (before edema stimulation) at dose 25 mg/kg. It is filed as functional. The essentials: (§2)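 Adjuvant arthritis in rats, prophylactic regimen. Oral dosing began 1 h before challenge and continued for 21 consecutive days. Heat-killed M. tuberculosis in paraffin oil (6 mg/mL), 0.1 mL injected into the left hind paw, with methylcellulose-treated controls. Both hind paw volumes measured by plethysmograph on day 21. Reported as % change relative to control.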

Assay [3] has as its system Rattus norvegicus. The assay can be described thus: In vivo effect on prostaglandin and leukotriene mediated production in rat pleural cavity was assessed by the inhibition of TXB2 in 5-lipoxygenase/ cyclooxygenase at dose 40 mg/kg. It is filed as functional. Summed up: (§3)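 Rat reversed passive Arthus pleurisy, oral dosing 1 h before challenge. BSA given iv (5 mg), then rabbit anti-BSA IgG intrapleurally 30 min later. At 4 h, exudate was collected into indomethacin/NDGA and its volume recorded. Neutrophils were counted by Coulter counter. TXB2 and LTE4 in ethanol-extracted supernatant were measured by RIA with tritiated recovery spikes. Reported as % inhibition versus control.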

Assay [4] deals with Rattus norvegicus. Description: In vivo inhibitory activity against cells in reverse passive Arthus reaction (RPAR) assay at dose 25 mg/kg in the pleural cavity of rats. The assay is classed as functional. The essentials:
as §1

The target in assay [5] is T1, Polyunsaturated fatty acid 5-lipoxygenase (Homo sapiens) (UniProt P09917).
T1 sequence (whole entry): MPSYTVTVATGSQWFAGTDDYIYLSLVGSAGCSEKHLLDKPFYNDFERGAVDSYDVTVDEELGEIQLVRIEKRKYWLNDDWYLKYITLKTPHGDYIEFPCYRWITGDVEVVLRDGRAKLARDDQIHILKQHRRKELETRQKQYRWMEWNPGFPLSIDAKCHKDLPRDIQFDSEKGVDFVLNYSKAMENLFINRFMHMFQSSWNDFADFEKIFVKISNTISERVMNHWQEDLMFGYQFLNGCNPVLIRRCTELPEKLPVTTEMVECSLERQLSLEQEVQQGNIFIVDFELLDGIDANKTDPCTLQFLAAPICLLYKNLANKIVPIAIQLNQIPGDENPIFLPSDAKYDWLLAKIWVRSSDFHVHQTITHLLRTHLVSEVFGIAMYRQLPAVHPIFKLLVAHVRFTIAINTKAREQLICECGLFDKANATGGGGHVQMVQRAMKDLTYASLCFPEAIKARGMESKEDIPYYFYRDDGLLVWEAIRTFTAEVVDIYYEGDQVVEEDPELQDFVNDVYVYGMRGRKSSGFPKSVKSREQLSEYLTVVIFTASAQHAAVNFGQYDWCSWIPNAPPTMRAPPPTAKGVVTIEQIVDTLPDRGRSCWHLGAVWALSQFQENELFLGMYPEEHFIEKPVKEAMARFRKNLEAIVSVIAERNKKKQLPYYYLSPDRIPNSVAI
The assay can be described thus: In vitro inhibitory activity against 5-lipoxygenase in human polymorphonuclear (PMN) cells. To be noted: concentration not given here. The essentials:
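Human PMN neutrophils (2×10^7 cells/mL) in HEPES buffer with 1 mM CaCl2, preincubated 4 min with test compound in DMSO vehicle. Then stimulated with [14C]arachidonic acid plus calcium ionophore A23187 for 5 min and stopped with methanol. 5-HETE was quantitated by HPLC. Reported as % inhibition versus vehicle, tested at 15 μM.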

In assay [6] the test system is Rattus norvegicus. The assay can be described thus: In vivo effect on prostaglandin and leukotriene mediated production in rat pleural cavity was assessed by the inhibition of LTE4 in 5-lipoxygenase/ cyclooxygenase at dose 40 mg/kg.
Assay [7] has as its system Rattus norvegicus. The assay can be described thus: In vivo antiinflammatory activity against edema formation in the injected(primary) paw of the rat(before edema stimulation) at dose 25 mg/kg. It is filed as functional. Summed up: as §2
The test system of assay [8] is Rattus norvegicus. Description: In vivo effect on prostaglandin and leukotriene mediated production in rat pleural cavity was assessed by the inhibition of fluid volume in 5-lipoxygenase/ cyclooxygenase at dose 40 mg/kg. It is filed as functional. Summed up: as §3
For assay [9], the system named is Rattus norvegicus. Description: In vivo effect on prostaglandin and leukotriene mediated production in rat pleural cavity was assessed by the inhibition of cell influx in 5-lipoxygenase/ cyclooxygenase at dose 40 mg/kg. It is filed as functional. Summed up:
as §3

The target of assay [10] is Cyclooxygenase (Homo sapiens) (UniProt P35354+P23219). Description: In vitro inhibitory activity against Prostaglandin G/H synthase in human platelets. More on the design: concentration or dose not given beside the values. To be noted: concentration not given here. The essentials:
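Human platelets (2×10^5/mL) in HEPES buffer with 0.5 mM EGTA and 1.5 mM CaCl2, incubated 4 min with compound in DMSO vehicle. Then given [14C]arachidonic acid and A23187 ionophore for 5 min and stopped with methanol. HHT was measured by reverse-phase HPLC. Reported as % inhibition of HHT versus vehicle, at 15 μM.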

Assay [11] has as its system Rattus norvegicus. Description: In vivo effect on prostaglandin and leukotriene mediated production in rat pleural cavity was assessed by the inhibition of cell influx in 5-lipoxygenase/ cyclooxygenase at dose 25 mg/kg. The assay is classed as functional. The essentials: as §3
Assay [12] deals with Rattus norvegicus. Description: In vivo effect on prostaglandin and leukotriene mediated production in rat pleural cavity was assessed by the inhibition of TXB2 in 5-lipoxygenase/ cyclooxygenase at dose 25 mg/kg. It is filed as functional. Summed up:
as §3

The subject of assay [13] is Rattus norvegicus. Description: In vivo antiinflammatory activity against edema formation in the noninjected(secondary) paw of the rat (after edema stimulation) at dose 25 mg/kg. The assay is classed as functional. Summed up: (§4)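 Adjuvant arthritis in rats, therapeutic regimen. Heat-killed M. tuberculosis in paraffin oil (6 mg/mL), 0.1 mL injected into the left hind paw. Lesion allowed to develop 7 days before the first oral dose, with methylcellulose-treated controls. Paw volumes measured by plethysmograph, final reading on day 21. Reported as % change in paw volume relative to control.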

The test system of assay [14] is Rattus norvegicus. Description: In vivo antiinflammatory activity against edema formation in the injected(primary) paw of the rat(after edema stimulation) at dose 25 mg/kg. It is filed as functional. The essentials: as §4
Assay [15] has as its system Rattus norvegicus. The assay can be described thus: In vivo effect on prostaglandin and leukotriene mediated production in rat pleural cavity was assessed by the inhibition of fluid volume in 5-lipoxygenase/ cyclooxygenase at dose 25 mg/kg. It is filed as functional. To be noted: for inhibition in vivo at 25 mg/kg: Rattus norvegicus, Pleural cavity. The essentials: as §3

In assay [16] the test system is Rattus norvegicus. The assay can be described thus: In vivo effect on prostaglandin and leukotriene mediated production in rat pleural cavity was assessed by the inhibition of TXB2 in 5-lipoxygenase/ cyclooxygenase at dose 20 mg/kg. The assay is classed as functional. The essentials: as §3
Assay [17] deals with Rattus norvegicus. Description: In vivo effect on prostaglandin and leukotriene mediated production in rat pleural cavity was assessed by the inhibition of fluid volume in 5-lipoxygenase/ cyclooxygenase at dose 20 mg/kg. The assay is classed as functional. The essentials:
as §3

The test system of assay [18] is Rattus norvegicus. Description: In vivo effect on prostaglandin and leukotriene mediated production in rat pleural cavity was assessed by the inhibition of LTE4 in 5-lipoxygenase/ cyclooxygenase at dose 20 mg/kg.
Assay [19] concerns Rattus norvegicus. Description: In vivo effect on prostaglandin and leukotriene mediated production in rat pleural cavity was assessed by the inhibition of cell influx in 5-lipoxygenase/ cyclooxygenase at dose 20 mg/kg. It is filed as functional. Summed up: as §3
The subject of assay [20] is Rattus norvegicus. Description: In vivo effect on prostaglandin and leukotriene mediated production in rat pleural cavity was assessed by the inhibition of cell influx in 5-lipoxygenase/ cyclooxygenase at dose 1.0 mg/kg. The assay is classed as functional. Summed up:
as §3

Assay [21] has as its system Rattus norvegicus. Description: In vivo effect on prostaglandin and leukotriene mediated production in rat pleural cavity was assessed by the inhibition of fluid volume in 5-lipoxygenase/ cyclooxygenase at dose 1.0 mg/kg. It is filed as functional. The essentials:
as §3

The subject of assay [22] is Rattus norvegicus. Description: In vivo antiinflammatory activity against edema formation in the noninjected(secondary) paw of the rat (before edema stimulation) at dose 2.0 mg/kg. It is filed as functional. Summed up:
as §2

The subject of assay [23] is Rattus norvegicus. The assay can be described thus: In vivo antiinflammatory activity against edema formation in the noninjected(secondary) paw of the rat (after edema stimulation) at dose 2.0 mg/kg. The assay is classed as functional.
Assay [24] relates to Rattus norvegicus. Description: In vivo effect on prostaglandin and leukotriene mediated production in rat pleural cavity was assessed by the inhibition of TxB2 in 5-lipoxygenase/ cyclooxygenase at dose 25 mg/kg.
Assay [25] has as its system Rattus norvegicus. The assay can be described thus: In vivo effect on prostaglandin and leukotriene mediated production in rat pleural cavity was assessed by the inhibition of LTE4 in 5-lipoxygenase/ cyclooxygenase at dose 25 mg/kg. It is filed as functional. Summed up:
as §3

As usually defined, the ED50 is the dose that gives a 50% effect, or the effect in half of the subjects. One may read the inhibition in vivo as the percentage by which the read-out fell short of the control. For orientation: inhibition means how much of the control response was suppressed. In the case of `CC1(C)C(=O)N(c2ccccc2)c2ncccc21`, the ED50 in the assay on Rattus norvegicus [1] was 35.1 mg/kg; in the assay with Rattus norvegicus [4], 21.9 mg/kg. Also, the inhibition in vivo at 25 mg/kg turned out to be 24% in the assay with Rattus norvegicus [2] and 0% in the assay on Rattus norvegicus [7]. For the same compound, the inhibition in vivo at 40 mg/kg in the assay on Rattus norvegicus [3] is 54%; with Rattus norvegicus [8] it was 60%; with Rattus norvegicus [9], 70%. Besides, the inhibition in [5] and in [10] was 0% each time. The same compound gave an LTE4 inhibition in the assay with Rattus norvegicus [6] of 54%.

A word on the Inhibition: it is the change of the read-out against control, counted positive when it falls. Turning to `CC1(C)C(=O)N(c2ccc(Cl)cc2)c2ncccc21`, the values for the ED50 in the assay with Rattus norvegicus [1] and with Rattus norvegicus [4] were 27.9 mg/kg and 4.5 mg/kg, respectively. For the same compound, the inhibition in vivo at 25 mg/kg in the assay with Rattus norvegicus [2] turned out to be 65%; in the assay on Rattus norvegicus [11], 73%; in the assay with Rattus norvegicus [12], 78%; with Rattus norvegicus [13] it was 54%; in the assay on Rattus norvegicus [14] it was 31%; in the assay on Rattus norvegicus [15], 83%. The compound further registered an inhibition in vivo at 25 mg/kg in the assay on Rattus norvegicus [7] of 13%. In addition, the inhibition in assay [5] was found to be 13%; in assay [10], 47%. For the same compound, the Inhibition in the assay on Rattus norvegicus [15] (25 mg/kg) worked out at 83%.

Take `CC1(C)C(=O)N(c2ccc(F)cc2)c2ncccc21`: the ED50 amounted to 29.5 mg/kg with Rattus norvegicus [1] and 4.5 mg/kg in the assay on Rattus norvegicus [4]. Also, the inhibition in vivo at 20 mg/kg in the assay with Rattus norvegicus [16] came out at 53%; in the assay with Rattus norvegicus [17], 43%; in the assay on Rattus norvegicus [19], 70%. The inhibition in vivo at 25 mg/kg came to 48% in the assay with Rattus norvegicus [2] and 0% with Rattus norvegicus [7]. The inhibition came to 2% in assay [5] and 0% in assay [10]. Moreover, the LTE4 inhibition with Rattus norvegicus [18] was 36%.

`COc1ccc2c(c1)c(CC(=O)O)c(C)n2C(=O)c1ccc(Cl)cc1` [INDOMETHACIN]: the inhibition in vivo at 1 mg/kg with Rattus norvegicus [20] was 48%; in the assay with Rattus norvegicus [21] it was 24%. Also, the inhibition in vivo at 2 mg/kg in the assay with Rattus norvegicus [22] worked out at 70%; in the assay on Rattus norvegicus [23] it was 88%.

Turning to `CC(C)(C(=O)[O-])c1cccnc1Nc1ccc(Cl)cc1.[Na+]`, the TxB2 inhibition with Rattus norvegicus [24] turned out to be 81%. Also, the inhibition in vivo at 25 mg/kg in the assay with Rattus norvegicus [25] worked out at 76%; in the assay with Rattus norvegicus [2] it was 34%; in the assay with Rattus norvegicus [11] it was 62%; with Rattus norvegicus [15], 71%; in the assay on Rattus norvegicus [7], 14%. Also, the ED50 with Rattus norvegicus [1] was 9.6 mg/kg; in the assay with Rattus norvegicus [4] it was 11.3 mg/kg. Further, the inhibition in assay [5] stood at 0%; in assay [10] it was 28%.

Source of the values: ChEMBL document CHEMBL1125117, “Substituted 1,3-dihydro-2H-pyrrolo[2,3-b]pyridin-2-ones as potential antiinflammatory agents” (1990).
